Where a chain is given by its changes, count along the chain named.
Assays:
Conditions in all cases: stereoisomer not certain
[1] = target: T1, OR52A5 (Homo sapiens) (UniProt Q9H2C5)
T1 sequence (whole entry): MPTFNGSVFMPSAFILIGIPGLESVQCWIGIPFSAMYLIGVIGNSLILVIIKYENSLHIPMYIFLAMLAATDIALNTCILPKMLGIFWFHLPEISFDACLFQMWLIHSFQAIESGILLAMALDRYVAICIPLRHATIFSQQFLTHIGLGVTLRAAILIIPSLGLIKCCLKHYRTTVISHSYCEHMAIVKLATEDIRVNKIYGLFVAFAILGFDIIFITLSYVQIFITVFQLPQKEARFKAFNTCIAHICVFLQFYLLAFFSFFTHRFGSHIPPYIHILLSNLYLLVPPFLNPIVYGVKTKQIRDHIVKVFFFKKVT
Outline: (§1)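 Each entry records the cell line, G-protein, co-transfected protein and tags used. Methods varied with the source, often transient luciferase assays in mammalian cell lines. A receptor–molecule pair is called responsive (active) if the original authors judged its signal statistically different from baseline and non-responsive (inactive) otherwise.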

[2] = target: T2, OR52B2 (Homo sapiens) (UniProt Q96RD2)
T2 sequence (whole entry): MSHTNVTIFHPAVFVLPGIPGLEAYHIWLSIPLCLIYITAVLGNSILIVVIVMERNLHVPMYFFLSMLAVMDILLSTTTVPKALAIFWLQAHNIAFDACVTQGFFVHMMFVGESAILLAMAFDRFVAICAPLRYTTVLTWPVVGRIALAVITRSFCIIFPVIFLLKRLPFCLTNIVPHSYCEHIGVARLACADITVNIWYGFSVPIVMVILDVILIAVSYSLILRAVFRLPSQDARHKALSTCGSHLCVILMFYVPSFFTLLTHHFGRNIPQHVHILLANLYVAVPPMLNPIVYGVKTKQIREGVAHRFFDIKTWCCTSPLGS
Outline: as §1

[3] = target: T3, OR52B4 (Homo sapiens) (UniProt Q8NGK2)
T3 sequence (whole entry): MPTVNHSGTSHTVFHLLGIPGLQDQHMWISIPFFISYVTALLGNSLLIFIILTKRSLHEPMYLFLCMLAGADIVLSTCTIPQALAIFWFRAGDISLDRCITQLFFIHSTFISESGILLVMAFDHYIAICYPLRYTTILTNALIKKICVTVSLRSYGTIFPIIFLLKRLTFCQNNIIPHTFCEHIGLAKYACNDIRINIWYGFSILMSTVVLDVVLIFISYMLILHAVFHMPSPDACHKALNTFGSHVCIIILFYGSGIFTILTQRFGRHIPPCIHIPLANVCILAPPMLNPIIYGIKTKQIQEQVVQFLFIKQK
Outline: as §1

[4] = target: T4, OR52B6 (Homo sapiens) (UniProt Q8NGF0)
T4 sequence (whole entry): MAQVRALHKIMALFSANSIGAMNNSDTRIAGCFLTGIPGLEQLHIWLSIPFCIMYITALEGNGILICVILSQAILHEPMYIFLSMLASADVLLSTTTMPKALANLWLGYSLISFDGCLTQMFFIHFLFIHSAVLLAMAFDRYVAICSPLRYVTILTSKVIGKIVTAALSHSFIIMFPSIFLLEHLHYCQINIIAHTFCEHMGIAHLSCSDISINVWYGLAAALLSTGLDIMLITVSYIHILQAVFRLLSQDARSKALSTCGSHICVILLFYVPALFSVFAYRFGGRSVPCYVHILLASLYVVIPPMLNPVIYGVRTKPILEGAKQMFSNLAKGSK
Outline: as §1

[5] = target: T5, OR52D1 (Homo sapiens) (UniProt Q9H346)
T5 sequence (whole entry): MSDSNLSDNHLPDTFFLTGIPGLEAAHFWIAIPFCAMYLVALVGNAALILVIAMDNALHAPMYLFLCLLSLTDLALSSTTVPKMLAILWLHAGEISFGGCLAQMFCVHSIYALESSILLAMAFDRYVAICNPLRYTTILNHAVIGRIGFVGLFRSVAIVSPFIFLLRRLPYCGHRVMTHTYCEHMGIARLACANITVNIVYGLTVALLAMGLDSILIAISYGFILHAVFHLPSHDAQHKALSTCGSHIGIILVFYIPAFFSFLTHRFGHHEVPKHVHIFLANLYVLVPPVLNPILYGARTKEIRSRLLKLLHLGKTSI
Outline: as §1

[6] = target: OR52E1 (Homo sapiens) (UniProt Q8NGJ3)
Outline: as §1

[7] = target: OR52E2 (Homo sapiens) (UniProt Q8NGJ4)
Outline: as §1

[8] = target: OR52E4 (Homo sapiens) (UniProt Q8NGH9)
Outline: as §1

[9] = target: OR52E6 (Homo sapiens) (UniProt Q96RD3)
Outline: as §1

[10] = target: T6, OR52I1 (Homo sapiens) (UniProt Q8NGK6)
T6 sequence (whole entry): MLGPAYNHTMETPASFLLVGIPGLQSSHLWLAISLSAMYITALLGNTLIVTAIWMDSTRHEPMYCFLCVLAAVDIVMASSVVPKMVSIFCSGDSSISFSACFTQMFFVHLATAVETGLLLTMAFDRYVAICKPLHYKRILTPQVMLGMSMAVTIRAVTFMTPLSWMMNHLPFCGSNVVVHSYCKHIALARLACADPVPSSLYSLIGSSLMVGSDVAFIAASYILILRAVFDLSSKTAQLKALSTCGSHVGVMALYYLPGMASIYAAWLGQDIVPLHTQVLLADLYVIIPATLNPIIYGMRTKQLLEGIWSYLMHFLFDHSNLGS
Outline: as §1

[11] = target: T7, OR52I2 (Homo sapiens) (UniProt Q8NH67)
T7 sequence (whole entry): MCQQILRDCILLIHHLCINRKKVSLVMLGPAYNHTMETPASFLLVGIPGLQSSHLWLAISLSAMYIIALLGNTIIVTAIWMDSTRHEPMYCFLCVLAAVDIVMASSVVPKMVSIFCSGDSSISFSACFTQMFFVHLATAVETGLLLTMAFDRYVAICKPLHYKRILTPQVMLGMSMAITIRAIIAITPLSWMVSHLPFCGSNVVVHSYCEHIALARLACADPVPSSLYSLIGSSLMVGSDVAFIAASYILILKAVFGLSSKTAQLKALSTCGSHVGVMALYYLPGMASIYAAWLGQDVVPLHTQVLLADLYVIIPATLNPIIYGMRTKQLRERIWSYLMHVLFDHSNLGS
Outline: as §1

[12] = target: OR52J3 (Homo sapiens) (UniProt Q8NH60)
Outline: as §1

[13] = target: T8, OR52K1 (Homo sapiens) (UniProt Q8NGK4)
T8 sequence (whole entry): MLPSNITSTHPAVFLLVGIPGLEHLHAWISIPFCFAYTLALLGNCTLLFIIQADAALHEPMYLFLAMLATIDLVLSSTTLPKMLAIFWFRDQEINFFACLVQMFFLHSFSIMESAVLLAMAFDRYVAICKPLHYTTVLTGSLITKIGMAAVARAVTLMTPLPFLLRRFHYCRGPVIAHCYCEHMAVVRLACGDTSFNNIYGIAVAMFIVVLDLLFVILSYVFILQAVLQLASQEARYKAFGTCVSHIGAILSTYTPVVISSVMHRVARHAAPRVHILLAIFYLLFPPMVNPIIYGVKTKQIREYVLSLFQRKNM
Outline: as §1

[14] = target: T9, OR52K2 (Homo sapiens) (UniProt Q8NGK3)
T9 sequence (whole entry): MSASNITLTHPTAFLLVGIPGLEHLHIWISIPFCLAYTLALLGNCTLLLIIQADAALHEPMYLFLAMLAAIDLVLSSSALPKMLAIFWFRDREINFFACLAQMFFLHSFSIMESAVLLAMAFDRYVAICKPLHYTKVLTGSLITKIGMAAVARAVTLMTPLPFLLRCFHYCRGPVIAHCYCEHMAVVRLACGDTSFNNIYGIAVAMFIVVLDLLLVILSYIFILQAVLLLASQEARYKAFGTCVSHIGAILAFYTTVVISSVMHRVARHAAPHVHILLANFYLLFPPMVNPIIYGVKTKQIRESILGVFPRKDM
Outline: as §1

[15] = target: T10, OR52L1 (Homo sapiens) (UniProt Q8NGH7)
T10 sequence (whole entry): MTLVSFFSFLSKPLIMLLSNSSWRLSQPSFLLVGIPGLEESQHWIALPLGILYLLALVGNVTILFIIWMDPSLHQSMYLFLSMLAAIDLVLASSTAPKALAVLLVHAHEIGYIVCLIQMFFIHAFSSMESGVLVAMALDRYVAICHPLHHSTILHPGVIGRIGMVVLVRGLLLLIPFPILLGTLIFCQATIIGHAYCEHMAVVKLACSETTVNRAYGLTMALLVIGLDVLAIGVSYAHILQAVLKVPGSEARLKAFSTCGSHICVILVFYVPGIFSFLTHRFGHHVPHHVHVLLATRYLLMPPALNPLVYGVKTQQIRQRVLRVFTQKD
Outline: as §1

[16] = target: T11, OR52M1 (Homo sapiens) (UniProt Q8NGK5)
T11 sequence (whole entry): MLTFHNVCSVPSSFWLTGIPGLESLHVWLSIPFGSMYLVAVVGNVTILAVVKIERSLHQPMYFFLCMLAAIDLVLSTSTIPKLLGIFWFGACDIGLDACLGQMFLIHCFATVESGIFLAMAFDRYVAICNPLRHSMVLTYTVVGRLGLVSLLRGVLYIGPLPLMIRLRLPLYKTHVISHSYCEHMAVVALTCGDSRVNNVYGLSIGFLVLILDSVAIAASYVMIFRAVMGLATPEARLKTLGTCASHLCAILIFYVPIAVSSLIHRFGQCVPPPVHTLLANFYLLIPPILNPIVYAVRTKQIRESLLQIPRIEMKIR
Outline: as §1

[17] = target: T12, OR52N1 (Homo sapiens) (UniProt Q8NH53)
T12 sequence (whole entry): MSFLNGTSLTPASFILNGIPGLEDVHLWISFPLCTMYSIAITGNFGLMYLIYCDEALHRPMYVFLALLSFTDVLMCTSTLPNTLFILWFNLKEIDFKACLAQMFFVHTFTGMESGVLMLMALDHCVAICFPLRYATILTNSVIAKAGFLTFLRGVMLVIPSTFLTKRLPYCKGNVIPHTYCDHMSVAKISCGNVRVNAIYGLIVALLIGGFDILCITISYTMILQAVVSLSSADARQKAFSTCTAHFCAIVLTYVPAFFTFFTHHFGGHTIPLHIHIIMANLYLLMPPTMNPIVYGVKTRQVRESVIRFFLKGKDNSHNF
Outline: as §1

[18] = target: T13, OR52N2 (Homo sapiens) (UniProt Q8NGI0)
T13 sequence (whole entry): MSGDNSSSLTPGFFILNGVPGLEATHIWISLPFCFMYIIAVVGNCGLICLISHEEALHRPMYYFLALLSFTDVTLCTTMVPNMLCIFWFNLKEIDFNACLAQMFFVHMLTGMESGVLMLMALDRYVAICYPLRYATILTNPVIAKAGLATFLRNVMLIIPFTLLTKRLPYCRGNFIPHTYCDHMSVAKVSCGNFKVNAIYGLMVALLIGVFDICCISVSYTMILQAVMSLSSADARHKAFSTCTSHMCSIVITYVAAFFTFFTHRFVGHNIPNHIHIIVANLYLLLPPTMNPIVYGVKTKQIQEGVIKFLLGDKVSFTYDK
Outline: as §1

[19] = target: OR52E5 (Homo sapiens) (UniProt Q8NH55)
Outline: as §1

[20] = target: T14, OR52L1 (Homo sapiens) (UniProt Q8NGH7); remark: listed apart in the source
T14 sequence (whole entry): T10 sequence (whole entry) with R140C, R161C, T183K, R297W
Outline: as §1

Measured: odorant receptor agonist call

Sequence of OR52E1 (Homo sapiens) (Q8NGJ3 whole entry): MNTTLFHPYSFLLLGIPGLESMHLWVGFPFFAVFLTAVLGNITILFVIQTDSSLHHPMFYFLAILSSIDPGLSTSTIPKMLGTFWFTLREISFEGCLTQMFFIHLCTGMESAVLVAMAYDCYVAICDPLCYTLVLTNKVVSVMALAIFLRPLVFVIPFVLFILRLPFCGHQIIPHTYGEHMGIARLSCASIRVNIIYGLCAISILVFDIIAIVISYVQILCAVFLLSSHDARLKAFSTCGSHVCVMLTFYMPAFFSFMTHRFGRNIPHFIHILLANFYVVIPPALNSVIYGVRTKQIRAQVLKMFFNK
Sequence of OR52E4 (Homo sapiens) (Q8NGH9 whole entry): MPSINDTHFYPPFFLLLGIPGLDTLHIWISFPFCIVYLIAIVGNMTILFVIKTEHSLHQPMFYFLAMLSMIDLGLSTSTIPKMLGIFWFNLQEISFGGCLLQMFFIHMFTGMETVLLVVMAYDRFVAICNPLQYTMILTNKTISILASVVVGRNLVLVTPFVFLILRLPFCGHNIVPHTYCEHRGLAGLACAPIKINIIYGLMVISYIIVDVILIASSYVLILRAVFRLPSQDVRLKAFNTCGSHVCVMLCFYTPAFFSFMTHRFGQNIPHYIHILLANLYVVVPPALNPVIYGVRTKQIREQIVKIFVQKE
Sequence of OR52E6 (Homo sapiens) (Q96RD3 whole entry): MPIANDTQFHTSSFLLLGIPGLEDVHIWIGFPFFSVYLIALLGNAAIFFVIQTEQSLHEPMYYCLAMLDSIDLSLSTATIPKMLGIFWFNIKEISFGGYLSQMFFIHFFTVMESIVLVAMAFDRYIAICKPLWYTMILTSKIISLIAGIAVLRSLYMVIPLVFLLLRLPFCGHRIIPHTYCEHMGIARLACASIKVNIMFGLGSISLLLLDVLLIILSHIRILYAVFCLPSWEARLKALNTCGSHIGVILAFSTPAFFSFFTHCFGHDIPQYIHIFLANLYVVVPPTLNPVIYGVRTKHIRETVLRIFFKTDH
Sequence of OR52E2 (Homo sapiens) (Q8NGJ4 whole entry): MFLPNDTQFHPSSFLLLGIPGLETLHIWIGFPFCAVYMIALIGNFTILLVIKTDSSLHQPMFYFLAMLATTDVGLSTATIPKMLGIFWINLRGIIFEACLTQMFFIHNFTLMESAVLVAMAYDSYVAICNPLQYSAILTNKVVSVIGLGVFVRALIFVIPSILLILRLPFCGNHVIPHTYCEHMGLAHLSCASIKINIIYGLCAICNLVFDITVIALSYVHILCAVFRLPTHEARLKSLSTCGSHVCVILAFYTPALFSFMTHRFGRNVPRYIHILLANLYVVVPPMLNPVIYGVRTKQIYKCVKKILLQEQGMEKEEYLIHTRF
Sequence of OR52J3 (Homo sapiens) (Q8NH60 whole entry): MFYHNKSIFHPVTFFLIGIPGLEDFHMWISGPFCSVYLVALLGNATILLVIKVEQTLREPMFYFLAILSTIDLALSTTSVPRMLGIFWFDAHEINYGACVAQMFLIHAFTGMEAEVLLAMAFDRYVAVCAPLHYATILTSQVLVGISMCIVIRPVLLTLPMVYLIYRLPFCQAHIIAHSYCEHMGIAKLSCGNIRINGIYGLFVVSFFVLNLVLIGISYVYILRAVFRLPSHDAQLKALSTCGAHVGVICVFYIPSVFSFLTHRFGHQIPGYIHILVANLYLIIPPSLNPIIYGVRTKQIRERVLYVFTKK
Sequence of OR52E5 (Homo sapiens) (Q8NH55 whole entry): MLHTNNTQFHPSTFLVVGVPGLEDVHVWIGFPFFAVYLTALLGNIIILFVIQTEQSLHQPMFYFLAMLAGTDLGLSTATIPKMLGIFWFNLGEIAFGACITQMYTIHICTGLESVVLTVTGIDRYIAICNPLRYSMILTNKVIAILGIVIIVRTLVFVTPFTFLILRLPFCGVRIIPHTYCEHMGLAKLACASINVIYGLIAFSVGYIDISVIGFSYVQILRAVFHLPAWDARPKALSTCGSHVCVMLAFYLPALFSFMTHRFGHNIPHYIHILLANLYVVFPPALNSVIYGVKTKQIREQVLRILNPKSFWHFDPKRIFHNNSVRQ

CC1=C(O)C(=O)C(C)O1 (configuration not stated)
not listed: [19] | [20]
inactive: all other assays above

CCC1OC(C)=C(O)C1=O (configuration not stated)
not listed: [19] | [20]
inactive: all other assays above

CC(C)=CCCC(C)=CCO
inactive: [5]

CCC(S)C(C)CO (configuration not stated)
not listed: [6] | [15]
inactive: all other assays above

CCCCCCC=CCCC=O
not listed: [15]
inactive: all other assays above

CCCCCCCCC(=O)O
inactive: [2]
active: [5]

CCCC(S)CCOC(C)=O (configuration not stated)
not listed: [19] | [20]
inactive: all other assays above

CCCCC(S)C(C)CO (configuration not stated)
active: [1] | [20]
not listed: [6] | [15]
inactive: all other assays above

CCCCCCCCCC(=O)[O-].[H+]
inactive: [5]

CCCCCC(=O)OCC
active: [5]

CC(=O)c1c(C)c([N+](=O)[O-])c(C(C)(C)C)c([N+](=O)[O-])c1C
not listed: [15]
inactive: all other assays above

CCCCCCC(=O)[O-].[H+]
active: [5]

Cc1cnc(C)c(C)n1
not listed: [19] | [20]
inactive: all other assays above

Source: the M2OR odorant receptor database
